# Assay results published in ChEMBL document CHEMBL1145444, “Mechanism-based thrombin inhibitors: design, synthesis, and molecular docking of a new selective 2-oxo-2H-1-benzopyran derivative” (J Med Chem, 2007).
# Legend:
# [1] = biological target: Prothrombin (Homo sapiens) (UniProt P00734); test: Inhibition of thrombin assessed as residual activity at 100 uM after 10 min
# Procedure, shortened: (§1)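 Isolated, purified thrombin was incubated with inhibitor for 10 min, then its proteolytic activity was measured. Screening used 100 µM inhibitor, with lower concentrations for potent compounds. Values are reported as percentage of residual enzyme activity.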
# [2] = biological target: Prothrombin (Homo sapiens) (UniProt P00734); test: Ratio of Ki for thrombin to K(inactivation) for thrombin
# Procedure, shortened: (§2)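 Inactivation rate constant (k_i) and K_I were determined by one of two methods depending on the protease. In the progress-curve method, inhibitor competes with a chromogenic substrate. In the preincubation method, enzyme and inhibitor are incubated first and remaining activity is sampled at regular time intervals. k_i/K_I serves as the potency index, and selectivity is taken as the ratio of k_i/K_I between proteases.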
# Homo sapiens [3] = species on record: Homo sapiens; test: Selectivity for thrombin over alpha chymotrypsin; procedure, shortened: as §2
# [4] = biological target: Prothrombin (Homo sapiens) (UniProt P00734); test: Inhibition of thrombin assessed as residual activity at 10 uM after 10 min; procedure, shortened: as §1
# [5] = biological target: Prothrombin (Homo sapiens) (UniProt P00734); test: Inhibition of thrombin assessed as residual activity at 2 uM after 10 min; procedure, shortened: as §1
# [6] = biological target: Prothrombin (Homo sapiens) (UniProt P00734); test: Ratio of kcat for thrombin to Ki for thrombin
# Procedure, shortened: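 Partition ratio is the ratio of product released per inactivation event, calculated as k_cat/k_i, on thrombin.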
# Homo sapiens [7] = species on record: Homo sapiens; test: Ratio of Ki for alpha chymotrypsin to K(inactivation) for alpha chymotrypsin; procedure, shortened: as §2
structure (smiles),measurement,setting,value
O=C(Oc1cc(Cl)ccc1Cl)c1cc2cc(Oc3ccccc3)ccc2oc1=O,Activity,[1],94%
Nc1ccc(Cl)cc1OC(=O)c1cc2cc(CCl)ccc2oc1=O,Activity,[1],60%
O=C(OCc1cc(Cl)ccc1Cl)c1cc2cc(CCl)ccc2oc1=O,Activity,[1],103%
CCOC(=O)COc1ccc(Cl)cc1COC(=O)c1cc2cc(CCl)ccc2oc1=O,Activity,[1],95%
CCNC(=O)COc1ccc(Cl)cc1OC(=O)c1cc2cc(CCl)ccc2oc1=O,Ratio,[2],3460 M⁻¹ s⁻¹
same,Ratio,Homo sapiens [3],5
same,Activity,[4],3%
same,Activity,[5],11%
same,partition ratio kcat/ki,[6],13.5
same,Ratio,Homo sapiens [7],755 M⁻¹ s⁻¹
O=C(OCc1cc(Cl)ccc1O)c1cc2cc(CCl)ccc2oc1=O,Activity,[1],101%
O=C(Oc1cccc(Cl)c1)c1cc2cc(CCl)ccc2oc1=O,Ratio,Homo sapiens [3],0.01
same,partition ratio kcat/ki,[6],2.8
O=C(Nc1cc(Cl)ccc1Cl)c1cc2cc(CCl)ccc2oc1=O,Activity,[1],91%
O=C(Nc1cc(Cl)ccc1O)c1cc2cc(CCl)ccc2oc1=O,Activity,[1],110%
O=C(Oc1cccc(Cl)c1)c1cc2cc(Oc3ccccc3)ccc2oc1=O,Activity,[1],90%
O=C(Oc1cc(Cl)ccc1Cl)c1cc2cc(CCl)ccc2oc1=O,Ratio,Homo sapiens [3],0.13
same,partition ratio kcat/ki,[6],1.8
